The test system of data set [1] is Coxsackievirus B5. As to the kind of experiment: Antiviral activity against Coxsackievirus B5 infected in human HepG2 cells assessed as inhibition of virus-induced cytopathogenicity after 48 hrs by crystal violet staining method. The data set is classed as functional, organism-based. The following applies: for EC50: Enterovirus B, HepG2, 48 h. The essentials: (§1)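 Virus–cell pairings were EV71 in RD, CVB5 in HepG2, ADV7 in HeLa and influenza A H1N1 in MDCK. Compounds were added […], and total infectivity was read by crystal violet staining. EC50 is the concentration reducing viral replication by 50%. Values are mean SD of three independent experiments.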
(In general: Cytopathic effects are the visible damage that an infection or toxin causes in cultured cells.)

Data set [2] is described as follows: Cytotoxicity against human HeLa cells after 72 hrs by MTT assay. Type of data set: cell-based. The essentials: (§2)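 MTT assay on RD (rhabdomyosarcoma), HepG2 and HeLa cell lines. CC50 is the concentration that cut cell viability by 50% relative to 0.1% DMSO-treated mock-control cells. Values are mean and SD of three independent experiments.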
(Tetrazolium assays rely on reduction of a dye to a coloured formazan, in cell work by metabolically active cells.)

Data set [3] concerns Influenza A virus. As to the kind of experiment: Antiviral activity against influenza A virus H1N1 infected in dog MDCK cells assessed as inhibition of virus-induced cytopathogenicity after 48 hrs by crystal violet staining method. Type of data set: functional, organism-based. The essentials:
as §1

Data set [4] in a line: Cytotoxicity against human rhabdomyosarcoma cells after 72 hrs by MTT assay. Type of data set: cell-based, Rhabdomyosarcoma cell. The essentials: as §2
Data set [5] in a line: Selectivity index, ratio of CC50 for human HepG2 cells to EC50 for Coxsackievirus B5 infected in human HepG2 cells. The following applies: read-out: Ratio CC50/EC50. The data set is classed as toxicity, cell-based. The essentials: (§3)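 Antiviral pairings were EV71 in RD cells, CVB5 in HepG2 cells and ADV7 in HeLa cells. Compounds were added […], and total infectivity was read by crystal violet staining. EC50 is the concentration that cut viral replication by 50%. CC50 came from MTT relative to 0.1% DMSO mock control. SI = CC50/EC50. Data are from three independent experiments.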

In data set [6] the test system is Enterovirus. Put plainly: Antiviral activity against Enterovirus 71 infected in human rhabdomyosarcoma cells assessed as inhibition of virus-induced cytopathogenicity after 48 hrs by crystal violet staining method. Type of data set: functional, organism-based. The conditions noted are these: for EC50: Enterovirus, 71, 48 h. The essentials:
as §1

A short description of data set [7]: Cytotoxicity against human HepG2 cells after 72 hrs by MTT assay. The data set is classed as cell-based. The essentials: as §2
Data set [8] in a line: Selectivity index, ratio of CC50 for human rhabdomyosarcoma cells to EC50 for Enterovirus 71 infected in human rhabdomyosarcoma cells. Type of data set: toxicity. The conditions noted are these: read-out: Ratio CC50/EC50. The essentials:
as §3

Data set [9] relates to unidentified adenovirus. Put plainly: Antiviral activity against Adenovirus type 7 infected in human HeLa cells assessed as inhibition of virus-induced cytopathogenicity after 48 hrs by crystal violet staining method. The following applies: for EC50: unidentified adenovirus, type 7, HeLa, 48 h. The data set is classed as functional, organism-based. The essentials: as §1

Data set [10] has as its system Influenza A virus. As to the kind of experiment: Antiviral activity against influenza A virus H1N1 infected in dog MDCK cells assessed as inhibition of virus-induced cytopathogenicity at 32 ug/ml after 48 hrs by crystal violet staining method. Type of data set: functional, organism-based. The essentials: (§4)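 Single-concentration screen with these pairings: RD/EV71, HepG2/CVB5, HeLa/ADV7, MDCK/H1N1. Cells were infected and kept 48 h in the presence of compound at one fixed concentration; some EV71 tests used the lower level. Inhibition of virus proliferation was read by crystal violet staining.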

For data set [11], the system named is unidentified adenovirus. As to the kind of experiment: Antiviral activity against Adenovirus type 7 infected in human HeLa cells assessed as inhibition of virus-induced cytopathogenicity at 32 ug/ml after 48 hrs by crystal violet staining method. Type of data set: functional. The following applies: for inhibition at 32 µg/mL: type 7, HeLa. The essentials:
as §4

Data set [12] concerns Coxsackievirus B5. As to the kind of experiment: Antiviral activity against Coxsackievirus B5 infected in human HepG2 cells assessed as inhibition of virus-induced cytopathogenicity at 32 ug/ml after 48 hrs by crystal violet staining method. The conditions noted are these: for inhibition at 32 µg/mL: Enterovirus B, HepG2, 48 h. The data set is classed as functional. The essentials:
as §4

The test system of data set [13] is Enterovirus. As to the kind of experiment: Antiviral activity against Enterovirus 71 infected in human rhabdomyosarcoma cells assessed as inhibition of virus-induced cytopathogenicity at 32 ug/ml after 48 hrs by crystal violet staining method. Type of data set: functional. The following applies: for inhibition at 32 µg/mL: Enterovirus, 71, 48 h. The essentials: as §4

Data set [14] can be described thus: Selectivity index, ratio of CC50 for human HeLa cells to EC50 for Adenovirus type 7 infected in human HeLa cells. Type of data set: toxicity, cell-based. The following applies: read-out: Ratio CC50/EC50. The essentials: as §3
Data set [15] has as its system Enterovirus. Put plainly: Antiviral activity against Enterovirus 71 infected in human rhabdomyosarcoma cells assessed as inhibition of virus-induced cytopathogenicity at 16 ug/ml after 48 hrs by crystal violet staining method. Type of data set: functional. The following applies: Enterovirus, 71, 48 h. The essentials:
as §4

Converted amounts (≈) assume the structure as drawn. The source made the active and inactive calls. No cut-off for these calls is given here.

In general, EC50 refers to the concentration giving half of the maximal effect. Broadly, the CC50 is the concentration giving 50% cytotoxicity. Read a low CC50 as harm at low concentration. Consider `Nc1sc2c(c1-c1nc3ccccc3s1)CCCC2`, for which the values for the EC50 in the data set with Coxsackievirus B5 [1] and in the data set with Enterovirus [6] were 14.5 µg/mL (≈ 50.6 µM) and 14.1 µg/mL (≈ 49.2 µM), respectively. Moreover, the CC50 at 72 h in [2] stood at 475 µg/mL (≈ 1660 µM); in [4] it was 253 µg/mL (≈ 883 µM); in data set [7], 163 µg/mL (≈ 570 µM). The “inhibition (INH)” value in the data set on Influenza A virus [3] and with unidentified adenovirus [9] was less than 50% throughout. Moreover, the selectivity ratio in [5] is 11.9; in [8], 17.8.

One may read the inhibition as the relative decrease from the control value, in per cent. Take `Oc1ccccc1/C=N/c1sc2c(c1-c1nc3ccccc3s1)CCC2`: the inhibition result with Influenza A virus [10] is “Active”. Also, the inhibition at 32 µg/mL in the data set with unidentified adenovirus [11] stood at 60%; with Coxsackievirus B5 [12], 60%; in the data set on Enterovirus [13] it was 50%. Besides, the EC50 in the data set on Coxsackievirus B5 [1] is 11.1 µg/mL (≈ 29.5 µM); with Enterovirus [6] it was 7.9 µg/mL (≈ 21 µM); in the data set on unidentified adenovirus [9], 17.4 µg/mL (≈ 46.2 µM). Also, the CC50 at 72 h was found to be 168 µg/mL (≈ 446 µM) in data set [2], 100 µg/mL (≈ 266 µM) in data set [4] and 156 µg/mL (≈ 414 µM) in data set [7]. In addition, the “inhibition (INH)” value with Influenza A virus [3] is less than 50%. Also, the values for the selectivity ratio in data set [5], in data set [14] and in data set [8] were 13.8, 9.6 and 12.6, respectively.

For the compound `Nc1sc2c(c1-c1nc3cc(Cl)ccc3s1)CCCC2`, the inhibition result with Coxsackievirus B5 [1], in the data set with Enterovirus [6] and in the data set on unidentified adenovirus [9] was “Dose-dependent effect” each time. The EC50 is 3.5 µg/mL (≈ 10.9 µM) in the data set with Coxsackievirus B5 [1], 1.3 µg/mL (≈ 4.05 µM) with Enterovirus [6] and 5 µg/mL (≈ 15.6 µM) in the data set with unidentified adenovirus [9]. For the same compound, the CC50 at 72 h in data set [2] came out at 107 µg/mL (≈ 333 µM); in data set [4] it was 43.5 µg/mL (≈ 136 µM); in data set [7], 93.7 µg/mL (≈ 292 µM). The “inhibition (INH)” value in the data set on Influenza A virus [3] is less than 50%. The selectivity ratio in [5] worked out at 26.7; in data set [14] it was 20.9; in data set [8], 33.7.

Consider `C(=N\c1sc2c(c1-c1nc3ccccc3s1)CCCC2)/c1ccc2c(c1)OCO2`, for which the inhibition result in the data set with Influenza A virus [10], in the data set with unidentified adenovirus [11], in the data set on Coxsackievirus B5 [12] and in the data set with Enterovirus [13] was “Active” throughout. The “inhibition (INH)” value with Coxsackievirus B5 [1], in the data set on Influenza A virus [3] and in the data set with unidentified adenovirus [9] was less than 50% throughout. For the same compound, the CC50 at 72 h in data set [2] was 568 µg/mL (≈ 1360 µM); in data set [4], 299 µg/mL (≈ 714 µM); in data set [7], 329 µg/mL (≈ 787 µM). For the same compound, in the data set with Enterovirus [6], the EC50 stood at 32.6 µg/mL (≈ 77.9 µM). Further, in data set [8], the selectivity ratio was found to be 9.1.

Regarding `NC(=O)c1ncn([C@@H]2O[C@H](CO)[C@@H](O)[C@H]2O)n1` [RIBAVIRIN], the results for the EC50 in the data set with Coxsackievirus B5 [1], in the data set on Enterovirus [6] and in the data set with unidentified adenovirus [9] were 22.3 µg/mL (≈ 91.3 µM), 49.2 µg/mL (≈ 201 µM) and 27.8 µg/mL (≈ 114 µM), respectively. Also, the CC50 at 72 h in data set [2], in data set [4] and in data set [7] was more than 500 µg/mL throughout. For the same compound, the selectivity ratio in data set [5] is more than 20; in [14], more than 15; in [8], more than 10.

For `C(=N\c1sc2c(c1-c1nc3ccccc3s1)CCCC2)/c1ccccc1`, the inhibition entry with Influenza A virus [10] is “Active”. For the same compound, the inhibition at 32 µg/mL with unidentified adenovirus [11], in the data set on Coxsackievirus B5 [12] and with Enterovirus [13] was 60% in each case. The EC50 was found to be 32.9 µg/mL (≈ 87.8 µM) in the data set with Coxsackievirus B5 [1], 14.2 µg/mL (≈ 37.9 µM) with Enterovirus [6] and 12.5 µg/mL (≈ 33.4 µM) with unidentified adenovirus [9]. Further, the CC50 at 72 h in data set [2] is 333 µg/mL (≈ 890 µM); in data set [4], 71.1 µg/mL (≈ 190 µM); in data set [7] it was 308 µg/mL (≈ 821 µM). The “inhibition (INH)” value in the data set with Influenza A virus [3] is less than 50%. Further, the values for the selectivity ratio in data set [5], in data set [14] and in [8] were 9.3, 26.5 and 4.9, respectively.

With `Oc1ccccc1/C=N/c1sc2c(c1-c1nc3ccccc3s1)CCCC2`, the inhibition at 16 µg/mL in the data set with Enterovirus [15] is 60%. Moreover, in the data set with Influenza A virus [10], the inhibition result is “Active”. In addition, the inhibition at 32 µg/mL in the data set with unidentified adenovirus [11] and in the data set on Coxsackievirus B5 [12] was 60% in each case. Besides, the inhibition entry in the data set with Coxsackievirus B5 [1], with Enterovirus [6] and in the data set with unidentified adenovirus [9] was “Dose-dependent effect” each time. For the same compound, the EC50 in the data set with Coxsackievirus B5 [1] is 5.4 µg/mL (≈ 13.8 µM); in the data set on Enterovirus [6], 2 µg/mL (≈ 5.12 µM); in the data set with unidentified adenovirus [9], 10.8 µg/mL (≈ 27.7 µM). For the same compound, the half-maximal cytotoxic concentration (CC50) at 72 h turned out to be 122 µg/mL (≈ 312 µM) in [2], 42.4 µg/mL (≈ 108 µM) in data set [4] and 114 µg/mL (≈ 292 µM) in data set [7]. Further, the “inhibition (INH)” value in the data set with Influenza A virus [3] was less than 50%. Also, the selectivity ratio in [5] amounted to 20.8; in [14], 11.1; in data set [8] it was 20.3.

On to `Nc1sc2c(c1-c1nc3cc(Cl)ccc3s1)CCC2`, for which the inhibition result with Coxsackievirus B5 [1], in the data set on Enterovirus [6] and in the data set with unidentified adenovirus [9] was “Dose-dependent effect” in each case. Also, the figures for the EC50 in the data set with Coxsackievirus B5 [1], in the data set with Enterovirus [6] and in the data set on unidentified adenovirus [9] were 6.4 µg/mL (≈ 20.9 µM), 1.2 µg/mL (≈ 3.91 µM) and 9.8 µg/mL (≈ 31.9 µM), respectively. For the same compound, the results for the CC50 at 72 h in [2], in data set [4] and in [7] were 75.1 µg/mL (≈ 245 µM), 59.1 µg/mL (≈ 193 µM) and 67.8 µg/mL (≈ 221 µM), respectively. Moreover, the “inhibition (INH)” value with Influenza A virus [3] is recorded as less than 50%. The selectivity ratio is 10.4 in [5], 7.6 in [14] and 46.9 in data set [8].

Turning to `Fc1ccc(/C=N/c2sc3c(c2-c2nc4ccccc4s2)CCCC3)cc1`, in the data set on Enterovirus [15], the inhibition at 16 µg/mL was 60%. Besides, in the data set with Influenza A virus [10], the inhibition entry is “Active”. Moreover, the inhibition at 32 µg/mL in the data set with unidentified adenovirus [11] and in the data set on Coxsackievirus B5 [12] was 60% each time. The inhibition entry in the data set on Coxsackievirus B5 [1], in the data set with Enterovirus [6] and in the data set with unidentified adenovirus [9] was “Dose-dependent effect” in each case. The EC50 in the data set on Coxsackievirus B5 [1] is 9.7 µg/mL (≈ 24.7 µM); with Enterovirus [6] it was 6.9 µg/mL (≈ 17.6 µM); in the data set on unidentified adenovirus [9] it was 21.1 µg/mL (≈ 53.8 µM). For the same compound, the values for the CC50 at 72 h in data set [2], in data set [4] and in data set [7] were 277 µg/mL (≈ 705 µM), 230 µg/mL (≈ 586 µM) and 324 µg/mL (≈ 826 µM), respectively. Further, the “inhibition (INH)” value with Influenza A virus [3] is reported as less than 50%. The selectivity ratio in [5] came to 33.2; in data set [14], 13.1; in data set [8], 32.8.
